The values below come from ChEMBL document CHEMBL2413051, “Antibacterial activity of quinoxalines, quinazolines, and 1,5-naphthyridines” (2013).

≈ marks a conversion by molar mass, not a printed value. Calls of active or inactive are those of the source.

Assay [1] has as its target T1, Cell division protein FtsZ (Staphylococcus aureus) (UniProt P0A031).
T1 sequence (whole entry): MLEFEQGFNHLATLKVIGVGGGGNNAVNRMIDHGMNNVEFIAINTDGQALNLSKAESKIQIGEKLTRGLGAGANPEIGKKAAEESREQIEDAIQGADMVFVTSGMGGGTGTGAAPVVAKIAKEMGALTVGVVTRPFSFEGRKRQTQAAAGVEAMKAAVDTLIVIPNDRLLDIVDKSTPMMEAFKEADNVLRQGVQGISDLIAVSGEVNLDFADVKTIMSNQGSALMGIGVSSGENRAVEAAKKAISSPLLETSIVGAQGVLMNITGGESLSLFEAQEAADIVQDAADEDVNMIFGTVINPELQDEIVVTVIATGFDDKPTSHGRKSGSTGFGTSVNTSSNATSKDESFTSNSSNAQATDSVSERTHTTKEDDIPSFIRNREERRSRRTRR
Kind of assay: Stimulation of purified Staphylococcus aureus FtsZ polymerization at 40 ug/ml by microtiter plate based light-scattering assay in presence of 10 mM depolymerizing agent GDP.

Assay [2] deals with Enterococcus faecalis. Description: microbe, parasite or virus in culture. Format: functional. Conditions: ATCC 19433.
The target in assay [3] is T1, Cell division protein FtsZ (Staphylococcus aureus). Description: Stimulation of purified Staphylococcus aureus FtsZ polymerization at 80 ug/ml by microtiter plate based light-scattering assay.
Assay [4] has as its system Staphylococcus aureus. Kind of assay: Bactericidal activity against methicillin-resistant Staphylococcus aureus ATCC 33591. Format: functional.
Assay [5] concerns Enterococcus faecalis. Description: Bactericidal activity against vancomycin-resistant Enterococcus faecalis ATCC 51575. Format: functional.
The subject of assay [6] is Enterococcus faecalis. Description: microbe, parasite or virus in culture. Format: functional. Conditions: ATCC 51575.
For assay [7], the system named is Staphylococcus aureus. Description: Ratio of MBC to MIC for methicillin-sensitive Staphylococcus aureus 8325-4. Format: functional.
The test system of assay [8] is Enterococcus faecalis. Kind of assay: Ratio of MBC to MIC for vancomycin-resistant Enterococcus faecalis ATCC 51575. In kind it is functional. Summed up:
(§1)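 Ratio of MBC to MIC, both in µg/mL. MIC was found by CLSI broth microdilution as the lowest concentration giving ≥90% growth inhibition. MBC was found by a previously described method. Per CLSI, a ratio of 1–2 is read as bactericidal and ≥8 as bacteriostatic.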

Assay [9] concerns Staphylococcus aureus. Description: microbe, parasite or virus in culture. Format: functional. Conditions: ATCC 33591.
For assay [10], the system named is Staphylococcus aureus. Kind of assay: microbe, parasite or virus in culture. Format: functional. The following applies: 8325-4.
Assay [11] has as its system Staphylococcus aureus. Kind of assay: Bactericidal activity against methicillin-sensitive Staphylococcus aureus 8325-4. In kind it is functional. Summed up:
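MBC against MSSA strain 8325-4, determined per a previously described method; paired MIC by CLSI broth microdilution, MIC being lowest concentration giving ≥90% growth inhibition.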

Assay [12] has as its target T1, Cell division protein FtsZ (Staphylococcus aureus). Kind of assay: Stimulation of purified Staphylococcus aureus FtsZ polymerization at 40 ug/ml by microtiter plate based light-scattering assay.
The test system of assay [13] is Staphylococcus aureus. Kind of assay: Ratio of MBC to MIC for methicillin-resistant Staphylococcus aureus ATCC 33591. Format: functional. The procedure, abridged: as §1

In general, MBC refers to the smallest concentration meeting the test's criterion for killing. `CC(C)(C)c1ccc(-c2ncnc3c(CNC(=N)N)cccc23)cc1`: the outcome in assay [1] and in assay [3] was Active. Further, the MIC came to 32 µg/mL (≈ 96 µM) in assay [2], 32 µg/mL (≈ 96 µM) in assay [6], 8 µg/mL (≈ 24 µM) in assay [9] and 4 µg/mL (≈ 12 µM) in [10]. Moreover, the figures for the MBC in assay [4], in assay [5] and in assay [11] were 16 µg/mL (≈ 48 µM), 64 µg/mL (≈ 192 µM) and 8 µg/mL (≈ 24 µM), respectively. For the same molecule, the Ratio in assay [7] and in assay [8] was 2 in each case.
`CC(C)(C)c1ccc(-c2cnc3c(CNC(=N)N)cccc3n2)cc1`: the result in [1] and in assay [12] was Active. Also, the MIC was 8 µg/mL (≈ 24 µM) in assay [2], 16 µg/mL (≈ 48 µM) in assay [6], 4 µg/mL (≈ 12 µM) in assay [9] and 4 µg/mL (≈ 12 µM) in [10]. The MBC in [4] was found to be 8 µg/mL (≈ 24 µM); in assay [5], 16 µg/mL (≈ 48 µM); in assay [11] it was 4 µg/mL (≈ 12 µM). In addition, the figures for the Ratio in [7], in assay [8] and in assay [13] were 1, 1 and 2, respectively.
As for `CC(C)(C)c1ccc(-c2ccnc3c(CNC(=N)N)ccnc23)cc1`, the outcome in assay [1] and in assay [3] was Active. In addition, the MIC in [2] is 32 µg/mL (≈ 96 µM); in [6], 64 µg/mL (≈ 192 µM); in assay [9], 8 µg/mL (≈ 24 µM); in [10], 8 µg/mL (≈ 24 µM). The MBC in [4] came to 16 µg/mL (≈ 48 µM); in assay [5], 64 µg/mL (≈ 192 µM); in [11], 8 µg/mL (≈ 24 µM). In addition, the Ratio is listed as 1 in [7], 1 in assay [8] and 2 in assay [13].
Consider `CC(C)(C)c1cccc(-c2cnc3c(CNC(=N)N)cccc3n2)c1`, for which the outcome in assay [1] and in assay [12] was Active. For the same molecule, the MIC in assay [2] came out at 8 µg/mL (≈ 24 µM); in [6] it was 16 µg/mL (≈ 48 µM); in [9], 4 µg/mL (≈ 12 µM); in assay [10], 4 µg/mL (≈ 12 µM). For the same molecule, the MBC in [4] stood at 8 µg/mL (≈ 24 µM); in assay [5] it was 32 µg/mL (≈ 96 µM); in assay [11] it was 4 µg/mL (≈ 12 µM). The Ratio in assay [7] is 1; in assay [8], 2; in [13], 2.
